Assay results published in ChEMBL document CHEMBL2417437, “A hit to lead discovery of novel N-methylated imidazolo-, pyrrolo-, and pyrazolo-pyrimidines as potent and selective mTOR inhibitors” (Bioorg Med Chem Lett, 2013).

Experiments:
[1] = target: Phosphatidylinositol 4,5-bisphosphate 3-kinase catalytic subunit alpha isoform (Homo sapiens, UniProt P42336); test: Displacement of TAMRA-PIP3 from PI3Kalpha GRP-1 pleckstrin homology domain (unknown origin) assessed as formation of 3,4,5-inositoltriphosphate after 30 mins by fluorescence polarization assay
[2] = target: T1, Phosphatidylinositol 4,5-bisphosphate 3-kinase catalytic subunit delta isoform (Homo sapiens, UniProt O00329); test: Displacement of TAMRA-PIP3 from PI3Kdelta GRP-1 pleckstrin homology domain (unknown origin) assessed as formation of 3,4,5-inositoltriphosphate after 30 mins by fluorescence polarization assay
T1 sequence (O00329 whole entry): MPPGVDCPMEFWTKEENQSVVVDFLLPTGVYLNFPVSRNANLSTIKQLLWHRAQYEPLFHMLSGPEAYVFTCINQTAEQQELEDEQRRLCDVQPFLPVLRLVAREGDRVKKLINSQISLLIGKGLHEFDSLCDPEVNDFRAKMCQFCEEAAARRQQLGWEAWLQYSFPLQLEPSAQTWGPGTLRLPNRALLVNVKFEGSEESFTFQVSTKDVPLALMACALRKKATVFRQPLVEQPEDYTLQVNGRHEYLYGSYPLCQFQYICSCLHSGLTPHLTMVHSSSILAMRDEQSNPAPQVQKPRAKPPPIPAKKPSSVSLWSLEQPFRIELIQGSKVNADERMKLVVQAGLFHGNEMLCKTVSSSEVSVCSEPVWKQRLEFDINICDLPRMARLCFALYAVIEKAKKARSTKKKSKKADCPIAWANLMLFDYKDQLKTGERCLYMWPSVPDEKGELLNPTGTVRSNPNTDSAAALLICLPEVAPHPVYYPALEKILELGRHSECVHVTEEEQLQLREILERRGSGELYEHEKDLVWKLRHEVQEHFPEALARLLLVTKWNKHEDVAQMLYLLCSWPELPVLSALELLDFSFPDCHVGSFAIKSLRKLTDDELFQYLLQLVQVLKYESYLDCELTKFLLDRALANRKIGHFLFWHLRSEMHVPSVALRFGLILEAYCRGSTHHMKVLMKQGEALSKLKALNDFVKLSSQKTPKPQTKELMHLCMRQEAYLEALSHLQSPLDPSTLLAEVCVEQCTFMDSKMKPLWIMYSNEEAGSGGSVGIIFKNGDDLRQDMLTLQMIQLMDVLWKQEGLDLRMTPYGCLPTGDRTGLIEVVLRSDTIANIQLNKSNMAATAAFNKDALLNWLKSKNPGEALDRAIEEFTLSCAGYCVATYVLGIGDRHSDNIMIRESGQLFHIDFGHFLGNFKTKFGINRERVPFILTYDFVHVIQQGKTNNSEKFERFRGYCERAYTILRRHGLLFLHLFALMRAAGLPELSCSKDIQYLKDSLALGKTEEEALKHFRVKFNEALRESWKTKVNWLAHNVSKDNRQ

[3] = target: T2, Serine/threonine-protein kinase mTOR (Homo sapiens, UniProt P42345); test: Inhibition of mTOR in PTEN deficient human PC3 cells assessed as inhibition of p70S6K phosphorylation; type: cell-based, PC-3
[4] = target: T2, Serine/threonine-protein kinase mTOR; test: Inhibition of mTOR in PTEN deficient human PC3 cells assessed as inhibition of Akt phosphorylation at Ser473; type: cell-based, PC-3
[5] = tested on: PC-3; test: Antiproliferative activity against PTEN deficient human PC3 cells assessed as cell viability after 3 days by CellTiter-Glo assay; type: functional, cell-based; details: PC-3, 72 h
Method in brief: (§1)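 Three-day cell viability assay in PTEN-null NCI-PC3 prostate carcinoma cells and in MCF7 neo/HER2 cells, read as antiproliferative activity.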

[6] = organism: Homo sapiens; test: Selectivity ratio of IC50 for PI3Kalpha (unknown origin) to Ki for human recombinant mTOR (1360-2549)
Method in brief: (§2)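 Ratio of two biochemical values. The PI3K IC50 (PI3Kα or PI3Kδ) comes from a fluorescence polarization kinase assay. The mTOR Ki comes from a LanthaScreen FRET assay on the recombinant mTOR kinase domain. Each value is from at least two separate determinations, with typical variation under 30%.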

[7] = tested on: MCF7; test: Antiproliferative activity against human MCF7 cells expressing neo/Her2 assessed as cell viability after 3 days by CellTiter-Glo assay; type: functional, cell-based; details: MCF7, 72 h; method in brief: as §1
[8] = organism: Homo sapiens; test: Selectivity ratio of IC50 for PI3Kdelta (unknown origin) to Ki for human recombinant mTOR (1360-2549); method in brief: as §2
[9] = target: T2, Serine/threonine-protein kinase mTOR; test: Inhibition of mTOR (unknown origin)
[10] = target: T2, Serine/threonine-protein kinase mTOR; test: Inhibition of human recombinant mTOR (1360-2549) expressed in insect cells assessed as phosphorylation of recombinant (GFP)-4-EBP1 after 30 mins by LanthaScreen FRET assay
[11] = Volume of distribution at steady state in iv dosed mouse; type: ADME, organism-based; details: in vivo, read-out: Vdss
[12] = Oral bioavailability in mouse at 25 mg/kg; type: ADME, organism-based; details: in vivo
Method in brief: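 Mice were given a 25 mg/kg oral dose as a suspension in MCT. Bioavailability was reported as %F.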

[13] = Apparent permeability across basolateral to apical side in MDCK cells; type: ADME, cell-based, Canis lupus familiaris; details: dog
[14] = Efflux ratio of apparent permeability in MDCK cells; type: ADME, cell-based, Canis lupus familiaris; details: dog
[15] = Plasma clearance in iv dosed mouse; type: ADME, organism-based

Phosphatidylinositol 4,5-bisphosphate 3-kinase catalytic subunit alpha isoform, sequence (P42336 whole entry, the tested form may be a part, canonical isoform): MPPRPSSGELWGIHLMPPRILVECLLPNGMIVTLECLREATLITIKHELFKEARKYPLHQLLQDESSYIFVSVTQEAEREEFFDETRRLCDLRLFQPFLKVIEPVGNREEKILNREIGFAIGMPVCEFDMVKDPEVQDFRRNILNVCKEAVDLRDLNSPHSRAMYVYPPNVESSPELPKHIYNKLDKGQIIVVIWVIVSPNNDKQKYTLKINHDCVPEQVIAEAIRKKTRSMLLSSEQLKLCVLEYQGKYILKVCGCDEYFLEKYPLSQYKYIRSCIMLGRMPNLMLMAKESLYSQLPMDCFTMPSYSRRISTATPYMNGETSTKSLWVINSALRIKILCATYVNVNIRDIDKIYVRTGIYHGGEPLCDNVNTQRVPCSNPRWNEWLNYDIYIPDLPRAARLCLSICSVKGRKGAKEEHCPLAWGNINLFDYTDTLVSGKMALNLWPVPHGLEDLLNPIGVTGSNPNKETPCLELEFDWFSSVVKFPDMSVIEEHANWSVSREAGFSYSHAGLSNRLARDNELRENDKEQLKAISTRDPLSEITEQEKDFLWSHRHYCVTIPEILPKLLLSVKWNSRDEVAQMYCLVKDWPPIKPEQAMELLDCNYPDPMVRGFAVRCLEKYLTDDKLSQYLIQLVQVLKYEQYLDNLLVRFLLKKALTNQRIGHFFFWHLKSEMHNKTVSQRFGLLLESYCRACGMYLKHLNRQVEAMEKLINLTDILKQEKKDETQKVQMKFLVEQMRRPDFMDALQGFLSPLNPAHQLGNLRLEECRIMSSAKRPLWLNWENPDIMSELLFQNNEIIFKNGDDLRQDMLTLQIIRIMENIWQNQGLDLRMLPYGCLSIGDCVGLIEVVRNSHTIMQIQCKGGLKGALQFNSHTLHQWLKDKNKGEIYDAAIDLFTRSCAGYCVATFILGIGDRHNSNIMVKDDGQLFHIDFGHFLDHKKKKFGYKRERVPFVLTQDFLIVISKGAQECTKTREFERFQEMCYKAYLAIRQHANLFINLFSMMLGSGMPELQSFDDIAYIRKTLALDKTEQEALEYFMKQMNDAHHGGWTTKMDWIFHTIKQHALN

| SMILES | Ki [1] | Ki [2] | IC50 [3] | IC50 [4] | EC50 [5] | EC50 [7] | Ki [10] | other results |
| --- | --- | --- | --- | --- | --- | --- | --- | --- |
| CCNC(=O)Nc1ccc(-c2nc(N3CCOC[C@H]3C)c3c(ncn3C)n2)cc1 |  |  |  |  |  |  |  | IC50 [1]: 5800 nM; IC50 [2]: 4000 nM |
| CCNC(=O)Nc1ccc(-c2nc(N3CCOC[C@@H]3C)c3c(n2)nc(C(C)(C)O)n3C)cc1 | 7000 nM | 7300 nM |  |  |  |  |  |  |
| CCNC(=O)Nc1ccc(-c2nc(N3CCOC[C@@H]3CC)c3c(ncn3C)n2)cc1 |  |  | 153 nM | 69 nM | 737 nM | 518 nM |  | Ratio [6]: > 2600; IC50 [1]: > 10000 nM; Ratio [8]: > 2600; IC50 [2]: > 10000 nM |
| CCNC(=O)Nc1ccc(-c2nc(N3CCOC[C@@H]3C)c3nc(C(C)(C)O)n(CCO)c3n2)cc1 | 190 nM | 160 nM |  |  |  |  | 9.5 nM | Ki [9]: 9 nM |
| CCNC(=O)Nc1ccc(-c2nc(N3CCOC[C@@H]3C)c3nc(C(C)(C)O)n(C)c3n2)cc1 | 390 nM | 490 nM |  |  |  |  | 7 nM |  |
| CCNC(=O)Nc1ccc(-c2nc(N3CCOC[C@@H]3C)c3c(ccn3C)n2)cc1 | > 10000 nM | > 10000 nM | 110 nM | 77 nM | 1900 nM | 9000 nM | 19 nM |  |
| CCNC(=O)Nc1ccc(-c2nc(N3C[C@@H]4C[C@H]3CO4)c3c(cnn3C)n2)cc1 | 5140 nM | 5150 nM | 270 nM | 340 nM | 2900 nM | 1700 nM | 28 nM |  |
| CCNC(=O)Nc1ccc(-c2nc(N3CCOC[C@@H]3CC)c3c(ccn3C)n2)cc1 | > 10000 nM | > 10000 nM | 40 nM | 11 nM | 280 nM | 420 nM | 6 nM |  |
| CC(C)(O)c1nc2c(N3CCOCC3)nc(-c3cnc(N)nc3)nc2n1CCO | 2 nM | 4 nM |  |  |  |  |  | Ki [9]: 72 nM |
| CCNC(=O)Nc1ccc(-c2nc(N3CCOC[C@@H]3C)c3ncn(CC)c3n2)cc1 | 380 nM | 630 nM |  |  |  |  | 8 nM |  |
| CCNC(=O)Nc1ccc(-c2nc(N3CCOC[C@@H]3CC)c3c(n2)c(C)nn3C)cc1 | 5800 nM | > 10000 nM | 8 nM | 4 nM | 86 nM | 160 nM |  |  |
| CCNC(=O)Nc1ccc(-c2nc(N3CCOC[C@@H]3C)c3ncn(C)c3n2)cc1 | 370 nM | 890 nM |  |  |  |  | 12 nM |  |
| CCNC(=O)Nc1ccc(-c2nc(N3CCOC[C@@H]3C)c3c(ncn3CC)n2)cc1 | > 10000 nM | > 10000 nM |  |  |  |  |  |  |
| CCNC(=O)Nc1ccc(-c2nc(N3CCOC[C@@H]3C)c3c(ncn3C)n2)cc1 | > 10000 nM | > 10000 nM |  |  | 290 nM | 1300 nM |  |  |
| CCNC(=O)Nc1ccc(-c2nc(N3CCCOCC3)c3c(ncn3C)n2)cc1 |  |  | 8900 nM | 7200 nM |  |  |  | Ratio [6]: 53; IC50 [1]: 6400 nM; Ratio [8]: 61; IC50 [2]: 7300 nM |
| CCNC(=O)Nc1ccc(-c2nc(N3CCOC[C@@H]3C)c3c(cnn3C)n2)cc1 | > 10000 nM | > 10000 nM | 47 nM | 8 nM | 420 nM | 760 nM | 8 nM | Vd [11]: 0.36 L/kg; bioavailability [12]: 4.4%; Papp B→A [13]: 8.6 ×10⁻⁶ cm/s; efflux ratio [14]: 0.55; clearance [15]: 13 mL/min/kg |
| CCNC(=O)Nc1ccc(-c2nc(N3CCOCC3)c3c(ncn3C)n2)cc1 |  |  |  |  |  |  | 150 nM |  |
| CCNC(=O)Nc1ccc(-c2nc(N3CCOC[C@@H]3CC)c3c(cnn3C)n2)cc1 | 3400 nM | > 10000 nM | 15 nM | 8 nM | 130 nM | 260 nM | 1 nM |  |
